Columns and labels:
[1] = species: Homo sapiens; test: Selectivity index, ratio of Ki for human CB1 receptor to Ki for human CB2 receptor
[2] = target: T1, Cannabinoid receptor 1 (Homo sapiens, UniProt P21554); test: Displacement of [3H]CP-55940 from human CB1 receptor expressed in CHO cell membrane after 90 mins by scintillation counting analysis; assay type: cell membranes
Summary of the method: (§1)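 Membranes from CHO cells stably expressing human CB₁ (G418-maintained), suspended in 50 mM Tris-HCl, 0.5% BSA, 5 mM MgCl₂, 2.5 mM EDTA, pH 7.4. Displacement of 0.5 nM [³H]CP-55,940 by 1 nM–10 μM compound, 90 min, 30 °C. Filtration on GF/C, scintillation counting. Cheng-Prusoff Ki, LIGAND fitting; mean SEM, n = 4.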

[3] = target: T2, Cannabinoid receptor 2 (Homo sapiens, UniProt P34972); test: Inverse agonist activity at human CB2 receptor expressed in CHO cell membrane assessed as increase in forskolin-stimulated cAMP production at 1 uM by scintillation counting analysis relative to WIN55212-2
Summary of the method: (§2)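 Whole hCB₂ CHO cells (1 × 10⁶/assay) in HEPES-buffered saline with glucose, pH 7.4, preincubated 10 min at 37 °C with 0.5 mM Ro 20-1724. Compound at 1 or 10 μM with 1 μM forskolin. Stopped with cold 6% TCA, ether-extracted; cAMP measured by [³H]cAMP competition binding with adrenal binding protein. Expressed as % increase versus WIN 55,212-2 (set −100%); n = 4.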

[4] = target: T3, Cannabinoid receptor 2 (Rattus norvegicus, UniProt Q9QZN9); test: Displacement of [3H]CP-55940 from Sprague-Dawley rat spleen CB2 receptor after 60 mins by scintillation counting analysis
T3 sequence (Q9QZN9 whole entry): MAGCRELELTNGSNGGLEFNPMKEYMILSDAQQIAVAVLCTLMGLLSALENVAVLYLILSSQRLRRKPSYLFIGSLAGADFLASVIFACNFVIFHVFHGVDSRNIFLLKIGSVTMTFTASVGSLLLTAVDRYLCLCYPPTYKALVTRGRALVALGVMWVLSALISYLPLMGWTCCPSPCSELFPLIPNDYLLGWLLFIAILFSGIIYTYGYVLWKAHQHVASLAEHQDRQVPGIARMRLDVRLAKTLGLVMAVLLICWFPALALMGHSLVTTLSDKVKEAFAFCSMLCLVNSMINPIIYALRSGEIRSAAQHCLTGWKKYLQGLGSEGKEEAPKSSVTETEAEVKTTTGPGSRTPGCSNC
Summary of the method: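 Competed against 0.5 nM [³H]CP-55,940 using 1 nM–10 μM compound for 60 min at 30 °C. Bound ligand collected on GF/C filters and counted. Ki from IC50 by Cheng-Prusoff; mean SEM of n = 4.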

[5] = target: T2, Cannabinoid receptor 2; test: Displacement of [3H]CP-55940 from human CB2 receptor expressed in CHO cell membrane after 60 mins by scintillation counting analysis; assay type: cell membranes
Summary of the method: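 Human CB₂-expressing CHO cell membranes in 50 mM Tris-HCl, 0.5% BSA, 5 mM MgCl₂, 1 mM EDTA, pH 7.4. Binding of 0.5 nM [³H]CP-55,940 competed with 1 nM–10 μM compound for 60 min at 30 °C, then GF/C filtration and scintillation counting. Ki by Cheng-Prusoff from IC50; mean SEM of n = 4.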

[6] = target: Cannabinoid receptor 1 (Rattus norvegicus) (UniProt P20272); test: Displacement of [3H]CP-55940 from Sprague-Dawley rat brain CB1 receptor at > 10 uM after 90 mins by scintillation counting analysis
Summary of the method: (§3)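 Competition with [³H]CP-55,940 (1.0 nM stated in rat CB₁ section; 0.5 nM in general protocol) against 1 nM–10 μM compound, 90 min at 30 °C. GF/C filtration, scintillation counting. Ki via Cheng-Prusoff; mean SEM, n = 4.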

[7] = target: T2, Cannabinoid receptor 2; test: Inverse agonist activity at human CB2 receptor expressed in CHO cell membrane assessed as increase in forskolin-stimulated cAMP production at 10 uM by scintillation counting analysis relative to WIN55212-2; summary of the method: as §2
[8] = target: T1, Cannabinoid receptor 1; test: Displacement of [3H]CP-55940 from human CB1 receptor expressed in CHO cell membrane at > 10 uM after 90 mins by scintillation counting analysis; assay type: cell membranes; summary of the method: as §1
[9] = target: Cannabinoid receptor 1 (Rattus norvegicus, UniProt P20272); test: Displacement of [3H]CP-55940 from Sprague-Dawley rat brain CB1 receptor after 90 mins by scintillation counting analysis; summary of the method: as §3
Cannabinoid receptor 1 (Rattus norvegicus, UniProt P20272), sequence (P20272 whole entry): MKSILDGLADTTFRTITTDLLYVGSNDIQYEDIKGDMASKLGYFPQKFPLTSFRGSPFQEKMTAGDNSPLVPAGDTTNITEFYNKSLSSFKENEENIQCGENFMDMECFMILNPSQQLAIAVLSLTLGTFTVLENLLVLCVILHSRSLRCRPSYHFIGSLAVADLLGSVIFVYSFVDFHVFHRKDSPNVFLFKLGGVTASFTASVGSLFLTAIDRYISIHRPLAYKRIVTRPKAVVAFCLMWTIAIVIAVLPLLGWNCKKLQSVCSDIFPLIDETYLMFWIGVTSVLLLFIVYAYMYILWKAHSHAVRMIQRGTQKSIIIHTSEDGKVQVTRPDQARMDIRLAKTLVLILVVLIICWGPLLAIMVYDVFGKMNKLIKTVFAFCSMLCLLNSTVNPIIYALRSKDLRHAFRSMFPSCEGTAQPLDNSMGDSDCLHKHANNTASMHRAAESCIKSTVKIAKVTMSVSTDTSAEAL

T2 sequence (P34972 whole entry): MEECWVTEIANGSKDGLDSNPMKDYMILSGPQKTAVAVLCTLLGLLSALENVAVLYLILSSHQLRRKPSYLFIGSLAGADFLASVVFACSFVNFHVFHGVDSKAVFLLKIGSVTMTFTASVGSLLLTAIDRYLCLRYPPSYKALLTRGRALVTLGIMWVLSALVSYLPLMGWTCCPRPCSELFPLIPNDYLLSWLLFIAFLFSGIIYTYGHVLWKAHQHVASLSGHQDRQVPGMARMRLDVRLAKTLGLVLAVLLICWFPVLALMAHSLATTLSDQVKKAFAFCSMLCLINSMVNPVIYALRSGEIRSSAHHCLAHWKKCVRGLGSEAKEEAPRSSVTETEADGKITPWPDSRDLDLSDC
T1 sequence (P21554 whole entry): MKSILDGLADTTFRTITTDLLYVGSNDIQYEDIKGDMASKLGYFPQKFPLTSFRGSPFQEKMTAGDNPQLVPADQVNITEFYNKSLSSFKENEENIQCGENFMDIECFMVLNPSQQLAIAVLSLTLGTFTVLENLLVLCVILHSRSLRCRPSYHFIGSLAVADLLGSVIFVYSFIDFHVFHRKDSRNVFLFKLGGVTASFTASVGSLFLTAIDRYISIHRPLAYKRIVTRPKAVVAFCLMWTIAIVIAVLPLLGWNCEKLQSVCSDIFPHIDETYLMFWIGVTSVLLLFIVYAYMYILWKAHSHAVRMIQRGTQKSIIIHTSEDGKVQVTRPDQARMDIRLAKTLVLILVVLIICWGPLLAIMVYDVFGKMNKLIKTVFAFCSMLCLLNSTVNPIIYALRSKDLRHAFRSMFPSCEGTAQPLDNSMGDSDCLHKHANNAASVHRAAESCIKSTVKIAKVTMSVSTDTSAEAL
Cannabinoid receptor 1 (Rattus norvegicus), sequence (P20272 whole entry): as the sequence (P20272 whole entry) above

| SMILES | Ratio Ki [1] | Ki [2] | Activity [3] | Ki [4] | Ki [5] | Activity [6] | Activity [7] | Activity [8] | Ki [9] |
| --- | --- | --- | --- | --- | --- | --- | --- | --- | --- |
| CCCCCn1cc(C(=O)NC23CC4CC(CC(C4)C2)C3)c(=O)n2nc(-c3ccc(Cl)cc3Cl)cc12 | > 333 | > 10 µM | 87% | 0.035 µM | 0.03 µM | 40% | 112% | 37% | > 10 µM |
| CCCCCn1cc(C(=O)NC23CC4CC(CC(C4)C2)C3)c(=O)n2nc(-c3cccs3)cc12 | > 1600 | > 10 µM | 89% | 0.00752 µM | 0.00624 µM | 22% | 102% | 26% | > 10 µM |
| CCCCCn1cc(C(=O)NC2CCCCC2)c(=O)n2nc(CC)cc12 | 40 | 0.42 µM | 121% | 0.0115 µM | 0.0104 µM |  | 146% |  | 0.48 µM |
| CCCCCn1cc(C(=O)NC23CC4CC(CC(C4)C2)C3)c(=O)n2nc(-c3ccc(Cl)cc3)cc12 | > 2580 | > 10 µM | 144% | 0.00421 µM | 0.00388 µM | 10% | 183% | 13% | > 10 µM |
| CCCCCn1cc(C(=O)NC23CC4CC(CC(C4)C2)C3)c(=O)n2nc(C)c(Br)c12 | > 45 | > 10 µM | 32% | 0.272 µM | 0.22 µM | 1% | 48% | 1% | > 10 µM |
| CCCCCn1cc(C(=O)NC2CCCCC2)c(=O)n2nc(C(C)(C)C)cc12 | 55 | 0.675 µM | 85% | 0.0142 µM | 0.0123 µM |  | 115% |  | 0.72 µM |
| CCCCCn1cc(C(=O)NC2CCCCCC2)c(=O)n2nc(-c3ccccc3Cl)cc12 | > 970 | > 10 µM | 53% | 0.0123 µM | 0.0103 µM | 42% | 69% | 35% | > 10 µM |
| CCCCCn1cc(C(=O)NC2CCCCC2)c(=O)n2nc(-c3ccc(Cl)cc3Cl)cc12 | > 192 | > 10 µM | 45% | 0.06 µM | 0.052 µM | 47% | 65% | 38% | > 10 µM |
| CCCCCn1cc(C(=O)NC23CC4CC(CC(C4)C2)C3)c(=O)n2nc(-c3ccoc3)cc12 | > 990 | > 10 µM | 56% | 0.0124 µM | 0.0101 µM | 17% | 92% | 19% | > 10 µM |
| CCCCCn1cc(C(=O)NC23CC4CC(CC(C4)C2)C3)c(=O)n2nc(-c3ccccc3C)cc12 | > 3500 | > 10 µM | 155% | 0.00321 µM | 0.00286 µM | 30% | 184% | 22% | > 10 µM |
| CCCCCn1cc(C(=O)NC2CCCCCC2)c(=O)n2nc(-c3ccc(Cl)cc3Cl)cc12 | > 270 | > 10 µM | 61% | 0.04 µM | 0.037 µM | 49% | 77% | 39% | > 10 µM |
| CCCCCn1cc(C(=O)NC23CC4CC(CC(C4)C2)C3)c(=O)n2nc(C(C)(C)C)cc12 | 124 | 0.612 µM | 114% | 0.00554 µM | 0.00495 µM |  | 189% |  | 0.675 µM |
| CCCCCn1cc(C(=O)NC2CCC(C)CC2)c(=O)n2nc(C)cc12 (configuration not stated) | 23 | 2.43 µM | 48% | 0.12 µM | 0.106 µM |  | 67% |  | 2.6 µM |
| CCCCCn1cc(C(=O)NC2CCCCCC2)c(=O)n2nc(CC)cc12 | 38 | 0.2 µM | 137% | 0.00563 µM | 0.00522 µM |  | 159% |  | 0.22 µM |
| CCCCCn1cc(C(=O)NC2CCCCC2)c(=O)n2nc(-c3ccccc3)cc12 | 17 | 0.702 µM | 92% | 0.05 µM | 0.042 µM |  | 123% |  | 0.75 µM |
| CCCCCn1cc(C(=O)NC2CCCCC2)c(=O)n2nc(-c3ccccc3Cl)cc12 | > 212 | > 10 µM | 37% | 0.052 µM | 0.047 µM | 40% | 55% | 34% | > 10 µM |
| CCCCCn1cc(C(=O)NC23CC4CC(CC(C4)C2)C3)c(=O)n2nc(-c3c(Cl)cccc3Cl)cc12 | > 102 | > 10 µM | 38% | 0.11 µM | 0.098 µM | 18% | 62% | 21% | > 10 µM |
| CCCCCn1cc(C(=O)NC23CC4CC(CC(C4)C2)C3)c(=O)n2nc(-c3ccco3)cc12 | > 2030 | > 10 µM | 107% | 0.00514 µM | 0.00492 µM | 40% | 124% | 34% | > 10 µM |
| CCCCCn1cc(C(=O)NC23CC4CC(CC(C4)C2)C3)c(=O)n2nc(C)c(-c3ccccc3)c12 | > 55 | > 10 µM | 34% | 0.214 µM | 0.181 µM | 15% | 51% | 15% | > 10 µM |
| CCCCCn1cc(C(=O)NC2CCCCCC2)c(=O)n2nc(C)cc12 | 51 | 0.527 µM | 44% | 0.0124 µM | 0.0103 µM |  | 63% |  | 0.642 µM |
| CCCCCn1cc(C(=O)NC2CCCCCC2)c(=O)n2nc(-c3ccc(Cl)cc3)cc12 | > 1580 | > 10 µM | 121% | 0.00653 µM | 0.00631 µM | 47% | 162% | 40% | > 10 µM |
| CCCCCn1cc(C(=O)NC23CC4CC(CC(C4)C2)C3)c(=O)n2nc(-c3ccc(C)s3)cc12 | > 862 | > 10 µM | 38% | 0.0122 µM | 0.0116 µM | 33% | 68% | 31% | > 10 µM |
| CCCCCn1cc(C(=O)NC2CCCCCC2)c(=O)n2nc(-c3ccccc3)cc12 | 27 | 0.825 µM | 103% | 0.035 µM | 0.031 µM |  | 134% |  | 0.9 µM |
| CCCCCn1cc(C(=O)NC23CC4CC(CC(C4)C2)C3)c(=O)n2nc(C)cc12 | 88 | 1.12 µM | 56% | 0.0153 µM | 0.0127 µM |  | 75% |  | 1.46 µM |
| CCCCCn1cc(C(=O)NC2CCCCC2)c(=O)n2nc(C)cc12 | 58 | 1.28 µM | 42% | 0.026 µM | 0.022 µM |  | 54% |  | 1.58 µM |
| CCCCCn1cc(C(=O)NCc2ccccc2)c(=O)n2nc(C)cc12 | 9.2 | 3.29 µM | 38% | 0.428 µM | 0.358 µM |  | 52% |  | 3.69 µM |

Source: ChEMBL document CHEMBL2380310, “Discovery of 7-oxopyrazolo[1,5-a]pyrimidine-6-carboxamides as potent and selective CB(2) cannabinoid receptor inverse agonists” (J Med Chem, 2013)
